Holding throughout (format): biochemical, bovine
The target in assay [1] is T1, NADH:ubiquinone oxidoreductase (complex I) (Bos taurus, UniProt P25708). Kind of assay: Kinetic isotope effect in NAD. Conditions: 1 mM FeCN, pH 7.5, 32 °C.
For assay [2], the target named is T1, NADH:ubiquinone oxidoreductase (complex I). Kind of assay: Kinetic isotope effect in NAD. As to conditions: 3.5 mM HAR, pH 7.5, 32 °C. The essentials: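 Bovine heart complex I with hexaammineruthenium(III) as acceptor, at 32 °C. Donor concentration series used NADH, [4R-2H]NADH, [4S-2H]NADH, APADH and [4S-2H]APADH in 20 mM Tris-HCl pH 7.5. pH dependence was measured with NADH versus [4S-2H]NADH at 0.1 mM. Reactions were enzyme-initiated and read at 340–380 nm (ε 4.81 mM–1 cm–1). Background-subtracted initial rates over ~15 s; mean of ≥3 measurements.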

The target is the same in assay [3]. Kind of assay: NADH:APAD+ transhydrogenation.
Assay [4] has the same target. Kind of assay: NADH:HAR oxidoreduction.
The target is the same in assay [5]. In words: NADH:FeCN oxidoreduction. As to conditions: 0.1 mM NADH, 1 mM FeCN, pH 7.5, 32 °C.

SMILES strings stand for the structures. Entries after “also recorded” stand apart in the source; their conditions may differ.

With `[2H]C1C=CN(C2OC(COP(=O)(O)OP(=O)(O)OCC3OC(n4cnc5c(N)ncnc54)C(O)C3O)C(O)C2O)C=C1C(C)=O` (stereo not drawn) [S-APADD, [4S-^2H]APADH], the “KIE in the APAD(H/D):FeCN reaction” value in assay [1] is given as around 6.5. In assay [2], the “KIE in the APAD(H/D):HAR reaction” value is listed as around 3.5.

For `Nc1ncnc2c1ncn2[C@@H]1O[C@H](CO)[C@@H](O)[C@H]1O` [adenosine], the figures for the IC50 in assay [3] and in assay [4] were 10 mM and 7 mM, respectively. The “IC50 for inhibition of the FeCN reaction” value in assay [5] is recorded as “no inhibition ^b”; in assay [5] (listed as Adenosine) it was “no discernible inhibition”.

For `NC(=O)c1ccc[n+]([C@@H]2O[C@H](COP(=O)([O-])O)[C@@H](O)[C@H]2O)c1` [NMN^+, nicotinamide mononucleotide], the “IC50 for inhibition of the APAD+ reaction” value in assay [3] (0.1 mM NADH, 1 mM APAD+, pH 7.5, 32 °C) is on record as “does not inhibit; also recorded: no inhibition”. The “IC50 for inhibition of the HAR reaction” value in assay [4] (0.1 mM NADH, 3.5 mM HAR, pH 7.5, 32 °C) is “does not inhibit; also recorded: no inhibition”. In assay [5], the “IC50 for inhibition of the FeCN reaction” value is “does not inhibit; also recorded: no inhibition”.

The record behind these values is paper PMC3680915 (Biochemistry, 2013).
